Data: ChEMBL document CHEMBL1914308, “N-fused imidazoles as novel anticancer agents that inhibit catalytic activity of topoisomerase IIα and induce apoptosis in G1/S phase” (J Med Chem, 2011)
Calls of active or inactive are those of the source. The calls are words filed in the database; no cut-off is given here.

Tests used:
HEK293 [1] = test: Anticlonogenic activity against human HEK293 cells after 48 hrs by crystal violet staining; assay type: functional; settings: HEK293, 48 h, read-out: LC50 (the source's name)
Summary of the method: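 HEK 293 and Vero cells were grown in DMEM with 10% FBS and 1% penicillin/streptomycin at 37 °C in 5% CO₂. At 60–70% confluence they were exposed for 48 h to a range of concentrations, diluted in DMEM from 100 mM DMSO stocks. Colony survival is expressed as %. Values are mean ± SD of three independent experiments; LC₅₀ is the concentration killing half the cells.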

HEK293 [2] = test: Antimigratory activity against human HEK293 cells at 25 uM after 24 hrs by wound healing assay; assay type: functional, cell-based
Summary of the method: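 Wound healing in HEK 293 monolayer: scratch made with sterile micro tip, cells then cultured with or without 25 μM compound; gap closure followed over time to 24 h. Best of three independent experiments shown.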

Vero [3] = test: Anticlonogenic activity against african green monkey Vero cells assessed as inhibition of colony formation of cells at 20 to 100 uM after 48 hrs by crystal violet staining; assay type: cell-based; settings: chlorocebus sabaeus
Summary of the method: (§1)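 Clonogenic survival in HEK 293 and Vero cells, 48 h exposure at graded concentrations; % survival plotted; mean ± SD of three independent experiments. Cells grown in DMEM with 10% FBS and 1% antibiotic at 37 °C, 5% CO2; compound diluted from 100 mM DMSO stock into DMEM, added at 60–70% confluence.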

HEK293 [4] = test: Induction of cell cycle arrest in human HEK293 cells assessed as accumulation at G2/M phase at 15 uM after 48 hrs by propidium iodide staining-based FACS analysis (reference value: 7.5 +/- 1.0%); assay type: functional
HEK293 [5] = test: Anticlonogenic activity against human HEK293 cells assessed as inhibition of colony formation of cells at 20 to 100 uM after 48 hrs by crystal violet staining; assay type: functional, cell-based; summary of the method: as §1
HEK293 [6] = test: Induction of cell cycle arrest in human HEK293 cells assessed as accumulation at S phase at 25 uM after 48 hrs by propidium iodide staining-based FACS analysis (reference value: 16.91 +/- 1.0%); assay type: functional
[7] = target: T1, DNA topoisomerase 2-alpha (Homo sapiens, UniProt P11388); test: Inhibition of topoisomerase 2 alpha-mediated DNA relaxation activity in human HEK293 cells assessed as increase in supercoiled DNA at 35 uM after 3 to 4 hrs by agarose gel electrophoresis in presence of 20 to 250 mM ATP; assay type: cell-based
HEK293 [8] = test: Induction of cell cycle arrest in human HEK293 cells assessed as accumulation at G1 phase at 35 uM after 48 hrs by propidium iodide staining-based FACS analysis (reference value: 61 +/- 0.9%); assay type: functional
[9] = target: T1, DNA topoisomerase 2-alpha; test: Inhibition of etoposide poisoning activity against human recombinant DNA topoisomerase 2alpha assessed as enhancement of in relaxation of supercoiled plasmid pBR322 DNA at 100 uM after 30 mins by agarose gel electrophoresis
[10] = target: T1, DNA topoisomerase 2-alpha; test: Inhibition of human topoisomerase 2 alpha-mediated decatenation of kDNA by agarose gel electrophoresis
Summary of the method: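 kDNA decatenation by hTopoIIα run at 10 to 100 μM compound under the standard decatenation conditions (37 °C, 30 min, agarose gel, densitometry); IC50 taken from the concentration–inhibition plot.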

[11] = target: T1, DNA topoisomerase 2-alpha; test: Inhibition of etoposide poisoning activity against human recombinant DNA topoisomerase 2alpha assessed as enhancement of in relaxation of supercoiled plasmid pBR322 DNA at 200 uM after 30 mins by agarose gel electrophoresis
HEK293 [12] = test: Induction of apoptosis in human HEK293 cells assessed as increase in Bax/Bcl-XL ratio at 15 to 25 uM after 48 hrs by Western blot analysis; assay type: functional, cell-based
Summary of the method: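 Whole-cell extracts from HEK 293 cells after 48 h at graded concentrations, Western blotted for caspase-3, Bax, Bcl-XL and PARP (cleaved 86 kDa fragment); β-actin as loading control.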

HEK293 [13] = test: Induction of apoptosis in human HEK293 cells assessed as increase in apoptotic nuclei at 15 uM after 48 hrs by DAPI staining-based fluorescence microscopic analysis; assay type: functional
Summary of the method: (§2)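 HEK 293 cells exposed 48 h to 0, 15, 25 or 35 μM, nuclei stained with DAPI and apoptotic nuclei counted by fluorescence imaging; three replicates.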

[14] = target: T1, DNA topoisomerase 2-alpha; test: Competitive inhibition of human topoisomerase-2 alpha-ATPase activity by Lineweaver-Burk assay in presence of 200 to 520 uM ATP
Summary of the method: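 Compound at 0, 50, 100, 150 μM, each with ATP at 200–520 μM; 20 min at 37 °C. Released phosphate read by malachite green at OD 620 nm; Lineweaver–Burk analysis, Ki from slope replot.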

HEK293 [15] = test: Induction of apoptosis in human HEK293 cells assessed as apoptotic cells at 35 uM after 48 hrs by propidium iodide staining-based FACS analysis (reference value: 4.88 +/- 0.8%); assay type: functional
HEK293 [16] = test: Induction of apoptosis in human HEK293 cells assessed as increase in apoptotic nuclei at 35 uM after 48 hrs by DAPI staining-based fluorescence microscopic analysis; assay type: functional; summary of the method: as §2
HEK293 [17] = test: Anticlonogenic activity against human HEK293 cells assessed as inhibition of colony formation of cells at 25 uM after 48 hrs by crystal violet staining; assay type: functional, cell-based
HEK293 [18] = test: Induction of cell cycle arrest in human HEK293 cells assessed as accumulation at S phase at 35 uM after 48 hrs by propidium iodide staining-based FACS analysis (reference value: 16.91 +/- 1.0%); assay type: functional
Vero [19] = test: Cytotoxicity activity against african green monkey Vero assessed as cell survival at 12 uM after 48 hrs by MTT assay; assay type: cell-based; settings: chlorocebus sabaeus
MCF7 = test: Cytotoxicity against human MCF7 cells assessed as cell survival at 15 uM after 48 hrs by MTT assay; assay type: functional; settings: MCF7, 48 h, read-out: Activity
Summary of the method: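 MTT survival of MCF 7 breast cancer cells, with MCF 10A as normal comparator; 48 h exposure. MCF 7 in DMEM with 10% FBS; MCF 10A in DMEM/F-12 with 10% FBS plus hydrocortisone, cholera toxin, insulin, EGF and L-glutamine. Mean ± SD of three independent experiments.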

[20] = Cytotoxicity activity against african green monkey Vero assessed as cell survival at 100 uM after 48 hrs by MTT assay; assay type: cell-based; settings: chlorocebus sabaeus, Vero cells; read-out: Activity
Summary of the method: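 MTT survival of HEK 293 and Vero cells after 48 h with compound at graded concentrations. DMEM, 10% FBS, 37 °C, 5% CO2; dilutions in DMEM from 100 mM DMSO stock, added at 60–70% confluence. Mean ± SD of three independent experiments.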

T1 sequence (P11388 whole entry): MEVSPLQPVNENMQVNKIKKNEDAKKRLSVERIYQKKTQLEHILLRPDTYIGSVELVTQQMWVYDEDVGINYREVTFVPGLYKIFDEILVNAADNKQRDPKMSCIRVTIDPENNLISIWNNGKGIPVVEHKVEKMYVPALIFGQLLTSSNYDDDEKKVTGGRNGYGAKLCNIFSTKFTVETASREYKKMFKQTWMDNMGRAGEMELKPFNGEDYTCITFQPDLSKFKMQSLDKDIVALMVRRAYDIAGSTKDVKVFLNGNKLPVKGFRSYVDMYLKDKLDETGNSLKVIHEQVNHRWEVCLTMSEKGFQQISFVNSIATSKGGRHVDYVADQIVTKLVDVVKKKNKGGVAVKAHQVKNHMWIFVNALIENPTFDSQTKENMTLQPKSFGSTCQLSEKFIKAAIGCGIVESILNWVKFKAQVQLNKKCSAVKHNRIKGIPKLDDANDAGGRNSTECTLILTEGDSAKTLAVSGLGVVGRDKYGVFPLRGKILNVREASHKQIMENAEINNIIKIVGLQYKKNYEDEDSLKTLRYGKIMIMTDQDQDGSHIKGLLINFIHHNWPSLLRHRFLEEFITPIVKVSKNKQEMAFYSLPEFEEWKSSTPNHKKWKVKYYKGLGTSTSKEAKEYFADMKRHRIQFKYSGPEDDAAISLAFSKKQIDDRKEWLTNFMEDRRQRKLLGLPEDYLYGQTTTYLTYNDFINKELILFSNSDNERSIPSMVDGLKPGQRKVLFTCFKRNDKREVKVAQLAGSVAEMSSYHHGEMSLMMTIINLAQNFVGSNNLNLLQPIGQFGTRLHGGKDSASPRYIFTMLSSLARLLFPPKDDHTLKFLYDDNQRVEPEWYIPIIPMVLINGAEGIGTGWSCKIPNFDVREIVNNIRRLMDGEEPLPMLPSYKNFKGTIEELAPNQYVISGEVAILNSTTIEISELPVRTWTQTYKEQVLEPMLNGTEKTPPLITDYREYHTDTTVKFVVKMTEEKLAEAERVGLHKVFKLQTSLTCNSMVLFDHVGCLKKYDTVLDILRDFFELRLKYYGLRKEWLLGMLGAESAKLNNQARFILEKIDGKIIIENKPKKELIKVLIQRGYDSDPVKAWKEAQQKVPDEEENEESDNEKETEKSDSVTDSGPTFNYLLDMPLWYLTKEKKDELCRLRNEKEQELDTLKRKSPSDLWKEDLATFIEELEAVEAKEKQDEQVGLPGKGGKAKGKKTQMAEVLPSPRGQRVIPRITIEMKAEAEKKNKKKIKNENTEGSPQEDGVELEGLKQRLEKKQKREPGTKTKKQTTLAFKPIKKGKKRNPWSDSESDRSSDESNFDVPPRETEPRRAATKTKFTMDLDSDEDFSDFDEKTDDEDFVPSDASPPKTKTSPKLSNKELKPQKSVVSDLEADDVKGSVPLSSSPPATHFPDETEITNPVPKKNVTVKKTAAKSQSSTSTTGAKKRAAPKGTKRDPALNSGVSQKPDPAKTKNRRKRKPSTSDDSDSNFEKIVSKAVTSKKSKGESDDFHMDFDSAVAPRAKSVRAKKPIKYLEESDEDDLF

With CC(C)(C)Nc1c(-c2ccc(C(=O)O)cc2)nc2ccccn12 as the molecule, how does the CC50 (HEK293 [1]) read?
Its CC50 is 30 µM.

And the Activity (HEK293 [2])?
Its Activity is “Active”.

And the “inhibition (INH)” value (Vero [3])?
The value was “Dose-dependent effect”.

What about the Activity (HEK293 [4]) of the same molecule?
The Activity was 9.92%.

And the inhibition (HEK293 [5])?
The inhibition was “Dose-dependent effect”.

And the Activity (HEK293 [6])?
Its Activity is 14.16%.

What about the inhibition [7] of the same molecule?
Its inhibition is “inactive”.

What about the Activity (HEK293 [8]) of the same molecule?
The Activity was 21.52%.

What about the inhibition [9] of the same molecule?
Its inhibition is “inactive”.

What about the IC50 [10] of the same molecule?
The IC50 was 52.7 µM.

And the inhibition [11]?
The inhibition was “inactive”.

What about the Activity (HEK293 [12]) of the same molecule?
Its Activity is “Active”.

What about the Activity (HEK293 [13]) of the same molecule?
Its Activity is 20%.

What about the Ki [14] of the same molecule?
Its Ki is 75 µM.

What about the Activity (HEK293 [15]) of the same molecule?
The Activity was 49.29%.

What about the Activity (HEK293 [16]) of the same molecule?
The Activity was 80%.

What about the Activity (HEK293 [17]) of the same molecule?
Its Activity is “Active”.

What about the Activity (HEK293 [18]) of the same molecule?
Its Activity is 10.07%.

What about the Activity (Vero [19]) of the same molecule?
The Activity was “Non-toxic”.

And the viability at 15 µM (MCF7)?
Its viability at 15 µM is 50%.

And the viability at 48 h, 100 µM [20]?
The viability at 48 h, 100 µM was under 50%.
